Experimental data taken from PMC10448641 (ACS Omega, 2023).

Tested on: WISH cells
Assay: MTT cytotoxicity assay, WISH normal cells
Type: cell-based
Details: read-out: IC50 ± SD, WISH (Normal cells)
Outline: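 Cells obtained from the Egyptian National Cancer Institute and grown in RPMI-1640/DMEM with L-glutamine. Seeded at 5 × 10^4 cells/well in triplicate and treated at 0.1, 1, 10 and 100 μg/mL. Viability read by MTT on the second day with absorbance on a microplate reader. IC50 derived against control-group viability, recorded in triplicate, mean ± SD.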

For `COc1cccc2c1C(=O)c1c(O)c3c(c(O)c1C2=O)C[C@@](O)(C(=O)CO)C[C@@H]3O[C@H]1C[C@H](N)[C@H](O)[C@H](C)O1` [Doxorubicin], the IC50 was 56.5 ± 2.7 µM.
